Measured values of several laboratories.
Protocols differ between the studies behind these lines.
Observed: cell growth or viability

With `Oc1cccc(-c2nc(N3CCOCC3)c3oc4ncccc4c3n2)c1` the inhibition was 18.8% (MDA-MB-231; CCK-8; 1 µM).
With `O=C(Nc1ccc(Oc2nc3ccccc3n3cnnc23)cc1)Nc1cccc(Cl)c1` the viability was 29.3% (MDA-MB-231; MTT; 100 µM, 24 h).
With `COc1cc(C(=O)c2nc(-c3cccc4c3CCN4)c[nH]2)cc(OC)c1OC` the IC50 was 0.022 µM (A-375; MTS; 72 h).
`C[C@H](N)C(=O)Nc1ccccc1/N=c1\cc(-c2ccc3c(c2)OCO3)oc2ccccc12` gave an inhibition of 7.31% (MDA-MB-231; CCK-8; 1 µM).
The IC50 of `COc1cc(C(=O)c2nc(-c3cccc4[nH]nnc34)c[nH]2)cc(OC)c1OC` is reported as 0.0632 µM (A-375; MTS; 72 h).
With `O=C(Nc1ccccc1)Nc1ccc(Oc2nc3ccccc3n3cnnc23)cc1` the viability was 70.1% (MDA-MB-231; MTT; 25 µM, 24 h).
`COc1ccc2/c(=N/c3ccccc3NC(=O)CN)cc(-c3ccc4c(c3)OCCO4)oc2c1` has an inhibition of 12.6% (MDA-MB-231; CCK-8; 1 µM).
With `CN(C)c1cccc(Nc2nc(-c3ccncc3)nc3c2CNCC3)c1` the IC50 was 88.8 µM (A-375; MTT).
`COc1cc(C(=O)c2nc(-c3cccc4[nH]ccc34)cs2)cc(OC)c1OC` gave an IC50 of 0.0056 µM (A-375; MTS; 72 h).
`COc1cccc2c1C(=O)c1c(O)c3c(c(O)c1C2=O)C[C@@](O)(C(=O)CO)C[C@@H]3O[C@H]1C[C@H](N)[C@H](O)[C@H](C)O1` has an IC50 of 2.7 µM (MRC5; MTT; 75 h).
`COc1cccc(NC(=O)Nc2ccc(Oc3nc4ccccc4n4cnnc34)cc2)c1` gave a viability of 24.6% (MDA-MB-231; MTT; 100 µM, 24 h).
The IC50 of `O=c1[nH]cc(F)c(=O)[nH]1` is reported as 0.59 µg/mL (C32; SRB; 72 h).
For `NCC(=O)Nc1ccccc1/N=c1\cc(-c2ccc3c(c2)OCO3)oc2ccccc12`, the inhibition was 12.4% (MDA-MB-231; CCK-8; 1 µM).
The viability of `CNC(=O)c1cc(Oc2ccc(NC(=O)Nc3ccc(Cl)c(C(F)(F)F)c3)cc2)ccn1` is reported as 16.7% (MDA-MB-231; MTT; 50 µM, 24 h).
With `O=C(Nc1ccccc1/N=c1\cc(-c2ccc3c(c2)OCO3)oc2ccccc12)N1CCOCC1` the inhibition was -4.28% (MDA-MB-231; CCK-8; 1 µM).
With `Cc1nc(Nc2ncc(C(=O)Nc3c(C)cccc3Cl)s2)cc(N2CC[C@H](O)C2)n1` the IC50 was over 10 µM (L-82; ATP luminescence; 72 h).
The viability of `O=C(Nc1ccc(Cl)cc1)Nc1ccc(Oc2nc3ccccc3n3cnnc23)cc1` is reported as 77.3% (MDA-MB-231; MTT; 25 µM, 24 h).
`COc1cc(C(=O)c2nc(-c3cccc4c3CC(=O)N4)c[nH]2)cc(OC)c1OC` gave an IC50 of 0.0275 µM (A-375; MTS; 72 h).
`N[C@@H](CO)C(=O)Nc1ccccc1/N=c1\cc(-c2ccc3c(c2)OCO3)oc2ccccc12` gave an inhibition of 11.7% (MDA-MB-231; CCK-8; 1 µM).
`COc1cc(C(=O)c2nc(-c3ccsc3)c[nH]2)cc(OC)c1OC` has an IC50 of 0.0432 µM (A-375; MTS; 72 h).
`O=C(Nc1ccccc1/N=c1\cc(-c2ccc3c(c2)OCO3)oc2ccccc12)N1CCNCC1` has an inhibition of 2.22% (MDA-MB-231; CCK-8; 1 µM).
`C[C@H]1CNCCN1c1nccc(-c2noc3c2CCC[C@@]32CCCc3sc(N)c(C#N)c32)n1` gave an EC50 of 5.01 µM (A-375; 5 days).
`NCCCCC(=O)Nc1ccccc1/N=c1\cc(-c2ccc3c(c2)OCO3)oc2ccccc12` has an inhibition of -5.88% (MDA-MB-231; CCK-8; 1 µM).
The IC50 of `Cn1nnc2c(C(N)=O)ncn2c1=O` is reported as 2080 µM (human Astrocyte; MTT).
